Laboratory results published in ChEMBL document CHEMBL4312003, “Optimization of biaryloxazolidinone as promising antibacterial agents against antibiotic-susceptible and antibiotic-resistant gram-positive bacteria” (Eur J Med Chem, 2020).
≈ marks a conversion by molar mass, not a printed value.

What was measured:
Enterococcus faecium [1] = assay: Antibacterial activity against vancomycin-resistant Enterococcus faecium assessed as complete reduction in bacterial cell growth by CLSI protocol based broth liquid microdilution method; type: functional
Method in brief: (§1)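 Broth liquid microdilution per CLSI guidelines; isolates identified on an automated MicroScan system before testing. MIC taken as lowest concentration giving total inhibition of bacterial growth, reported in μg/mL. S. aureus ATCC29213 run as the control strain.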

Staphylococcus aureus [2] = assay: Antibacterial activity against Staphylococcus aureus ATCC 29213 assessed as complete reduction in bacterial cell growth by CLSI protocol based broth liquid microdilution method; type: functional; method in brief: as §1
Staphylococcus aureus [3] = assay: Antibacterial activity against methicillin-resistant Staphylococcus aureus assessed as complete reduction in bacterial cell growth by CLSI protocol based broth liquid microdilution method; type: functional; method in brief: as §1
Staphylococcus aureus [4] = assay: Antibacterial activity against methicillin-sensitive Staphylococcus aureus assessed as complete reduction in bacterial cell growth by CLSI protocol based broth liquid microdilution method; type: functional; method in brief: as §1
Enterococcus faecalis [5] = assay: Antibacterial activity against linezolid-resistant Enterococcus faecalis assessed as complete reduction in bacterial cell growth by CLSI protocol based broth liquid microdilution method; type: functional; method in brief: as §1
Enterococcus faecium [6] = assay: Antibacterial activity against clinical isolates of vancomycin-resistant Enterococcus faecium assessed as complete reduction in bacterial cell growth by CLSI protocol based broth liquid microdilution method; type: functional; method in brief: as §1
MAO-A = target: T1, MAO-A (Homo sapiens, UniProt P21397); assay: Inhibition of recombinant human MAO-A (active motif 31502) at 30 uM using luciferin as substrate incubated for 15 mins followed by substrate addition and measured after 60 mins by luminescence based method relative to control; details: probe luciferin
T1 sequence (P21397 whole entry): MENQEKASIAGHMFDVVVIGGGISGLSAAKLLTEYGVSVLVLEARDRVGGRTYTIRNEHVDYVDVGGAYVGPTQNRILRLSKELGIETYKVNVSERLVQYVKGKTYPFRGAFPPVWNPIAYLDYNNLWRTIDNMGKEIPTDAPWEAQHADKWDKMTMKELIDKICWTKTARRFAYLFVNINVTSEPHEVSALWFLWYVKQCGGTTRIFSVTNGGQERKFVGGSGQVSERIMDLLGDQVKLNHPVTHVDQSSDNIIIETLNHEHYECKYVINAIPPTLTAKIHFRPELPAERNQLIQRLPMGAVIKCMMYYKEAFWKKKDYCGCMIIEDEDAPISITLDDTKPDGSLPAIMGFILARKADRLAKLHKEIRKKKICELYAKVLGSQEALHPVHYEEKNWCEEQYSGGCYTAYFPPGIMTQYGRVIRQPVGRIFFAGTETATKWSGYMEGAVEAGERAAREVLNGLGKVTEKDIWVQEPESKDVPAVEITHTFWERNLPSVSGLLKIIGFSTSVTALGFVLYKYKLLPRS
Method in brief: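 Recombinant human MAO-A was measured with the MAO-Glo kit, modified. Compounds were in DMSO (1% DMSO final) and preincubated with enzyme 15 min at room temperature. Luciferin-derivative substrate was then added and the reaction run 60 min at room temperature. Luciferase detection reagent was added for 20 min and luminescence read. Buffer without enzyme served as the 100% inhibition control; DMSO alone as the no-inhibition control. Percent inhibition = (Max − signal)/(Max − Min)×100.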

Enterococcus faecalis [7] = assay: Antibacterial activity against clinical isolates of linezolid-resistant Enterococcus faecalis assessed as complete reduction in bacterial cell growth by CLSI protocol based broth liquid microdilution method; type: functional; method in brief: as §1
Staphylococcus aureus [8] = assay: Antibacterial activity against clinical isolates of methicillin-sensitive Staphylococcus aureus assessed as reduction in bacterial cell growth by CLSI protocol based broth microdilution method; type: functional; method in brief: as §1
[9] = Stability in simulated gastric acid assessed as compound remaining at pH 1.2 incubated for 0.5 hrs; type: ADME; details: read-out: Stability
[10] = Stability in simulated gastric acid assessed as compound remaining at pH 1.2 incubated for 1.5 hrs; type: ADME; details: read-out: Stability
HepG2 = assay: Cytotoxicity against human HepG2 cells assessed as reduction in cell viability incubated for 48 hrs by MTT assay; type: cell-based; details: HepG2, 48 h
Method in brief: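 HepG2 cells were grown in RPMI1640 with 10% FBS and plated at about 4×10^4 cells/well in MEM. After 24 h at 37 °C in 5% CO2, compounds were added at the indicated final concentrations for 48 h. MTT was added (0.5 mg/mL final) for 4 h at 37 °C and the formazan dissolved in DMSO. Absorbance was read at 492 nm (630 nm reference). Each compound was tested three times; IC50 given as mean ± SD.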

[11] = Stability in simulated gastric acid assessed as compound remaining at pH 1.2 incubated for 1 hr; type: ADME; details: read-out: Stability
[12] = Stability in simulated gastric acid assessed as compound remaining at pH 1.2 incubated for 2 hrs; type: ADME; details: read-out: Stability

SMILES	MIC (Enterococcus faecium [1]) [µg/mL]	MIC (Staphylococcus aureus [2]) [µg/mL]	MIC (Staphylococcus aureus [3]) [µg/mL]	MIC (Staphylococcus aureus [4]) [µg/mL]	MIC (Enterococcus faecalis [5]) [µg/mL]	MIC (Enterococcus faecium [6]) [µg/mL]	inhibition at 1 h, 30 µM (MAO-A) [%]	MIC (Enterococcus faecalis [7]) [µg/mL]	MIC (Staphylococcus aureus [8]) [µg/mL]	remaining at 0.5 h [9] [%]	remaining at 1.5 h [10] [%]	IC50 (HepG2) [µM]	remaining at 1 h [11] [%]	remaining at 2 h [12] [%]
CC(=O)NC[C@H]1CN(c2ccc(-c3ccc(/C=N/N4CCCCC4)c(F)c3)c(F)c2)C(=O)O1	0.5 (≈ 1.1 µM)	0.25 (≈ 0.548 µM)	0.25 (≈ 0.548 µM)	0.25 (≈ 0.548 µM)	0.5 (≈ 1.1 µM)	–	–	–	–	–	–	–	–	–
CC(=O)NC[C@H]1CN(c2ccc(-c3ccc(/C=N/N4CCSCC4)c(C)c3)c(F)c2)C(=O)O1	1 (≈ 2.13 µM)	2 (≈ 4.25 µM)	1 (≈ 2.13 µM)	1 (≈ 2.13 µM)	2 (≈ 4.25 µM)	–	–	–	–	–	–	–	–	–
CC(=O)NC[C@H]1CN(c2ccc(-c3ccc(/C=N/N4CCS(=O)(=O)CC4)c(O)c3)c(F)c2)C(=O)O1	0.25 (≈ 0.496 µM)	0.125 (≈ 0.248 µM)	0.25 (≈ 0.496 µM)	0.25 (≈ 0.496 µM)	0.25 (≈ 0.496 µM)	1 to 2 (≈ 1.98 to 3.96 µM)	67	1 to 2 (≈ 1.98 to 3.96 µM)	1 to 2 (≈ 1.98 to 3.96 µM)	–	–	–	–	–
CC(=O)NC[C@H]1CN(c2ccc(-c3ccc(/C=N/N4CCNCC4)c(F)c3)c(F)c2)C(=O)O1	0.5 (≈ 1.09 µM)	0.5 (≈ 1.09 µM)	0.5 (≈ 1.09 µM)	0.5 (≈ 1.09 µM)	0.5 (≈ 1.09 µM)	–	–	–	–	–	–	–	–	–
CC(=O)NC[C@H]1CN(c2ccc(-c3ccc(/C=N/N4CCNCC4)c(O)c3)c(F)c2)C(=O)O1	0.25 (≈ 0.549 µM)	0.5 (≈ 1.1 µM)	0.25 (≈ 0.549 µM)	0.25 (≈ 0.549 µM)	0.25 (≈ 0.549 µM)	–	–	–	–	–	–	–	–	–
CC(=O)NC[C@H]1CN(c2ccc(-c3ccc(/C=N/N4CCOCC4)c(O)c3)c(F)c2)C(=O)O1	0.25 (≈ 0.548 µM)	0.25 (≈ 0.548 µM)	0.25 (≈ 0.548 µM)	0.25 (≈ 0.548 µM)	0.25 (≈ 0.548 µM)	–	–	–	–	–	–	–	–	–
COc1cc(-c2ccc(N3C[C@H](CNC(C)=O)OC3=O)cc2F)ccc1/C=N/N1CCSCC1	1 (≈ 2.06 µM)	2 (≈ 4.11 µM)	1 (≈ 2.06 µM)	1 (≈ 2.06 µM)	1 (≈ 2.06 µM)	–	–	–	–	–	–	–	–	–
CCC(=O)N1CCN(/N=C/c2ccc(-c3ccc(N4C[C@H](CNC(C)=O)OC4=O)cc3F)cc2O)CC1	0.25 (≈ 0.489 µM)	0.25 (≈ 0.489 µM)	0.25 (≈ 0.489 µM)	0.25 (≈ 0.489 µM)	0.25 (≈ 0.489 µM)	1 to 2 (≈ 1.95 to 3.91 µM)	–	1 to 2 (≈ 1.95 to 3.91 µM)	1 to 2 (≈ 1.95 to 3.91 µM)	–	–	–	–	–
COc1cc(-c2ccc(N3C[C@H](CNC(C)=O)OC3=O)cc2F)ccc1/C=N/N1CCOCC1	2 (≈ 4.25 µM)	2 (≈ 4.25 µM)	2 (≈ 4.25 µM)	2 (≈ 4.25 µM)	2 (≈ 4.25 µM)	–	–	–	–	–	–	–	–	–
CC(=O)NC[C@H]1CN(c2ccc(-c3ccc(/C=N/N4CCNCC4)nc3)c(F)c2)C(=O)O1	0.5 (≈ 1.14 µM)	0.5 (≈ 1.14 µM)	0.5 (≈ 1.14 µM)	1 (≈ 2.27 µM)	0.5 (≈ 1.14 µM)	–	–	–	–	–	–	–	–	–
CC(=O)NC[C@H]1CN(c2ccc(-c3ccc(/C=N/N4CCN(C(=O)c5ccccc5)CC4)nc3)c(F)c2)C(=O)O1	1 (≈ 1.84 µM)	1 (≈ 1.84 µM)	1 (≈ 1.84 µM)	2 (≈ 3.67 µM)	2 (≈ 3.67 µM)	–	–	–	–	–	–	–	–	–
CC(=O)NC[C@H]1CN(c2ccc(-c3ccc(/C=N/N4CCN(C)CC4)c(O)c3)c(F)c2)C(=O)O1	0.25 (≈ 0.532 µM)	0.125 (≈ 0.266 µM)	0.125 (≈ 0.266 µM)	0.12 (≈ 0.256 µM)	0.25 (≈ 0.532 µM)	1 (≈ 2.13 µM)	–	1 (≈ 2.13 µM)	0.5 to 1 (≈ 1.06 to 2.13 µM)	69.8	12.2	> 25	35	5.3
CC(=O)NC[C@H]1CN(c2ccc(-c3ccc(/C=N/N4CCSCC4)c(F)c3)c(F)c2)C(=O)O1	1 (≈ 2.11 µM)	0.25 (≈ 0.527 µM)	0.25 (≈ 0.527 µM)	0.25 (≈ 0.527 µM)	1 (≈ 2.11 µM)	–	–	–	–	–	–	–	–	–
CC(=O)NC[C@H]1CN(c2ccc(-c3ccc(/C=N/N4CC[S+]([O-])CC4)cn3)c(F)c2)C(=O)O1	2 (≈ 4.22 µM)	2 (≈ 4.22 µM)	1 (≈ 2.11 µM)	2 (≈ 4.22 µM)	2 (≈ 4.22 µM)	–	–	–	–	–	–	–	–	–
